Measured values published in PMC11825259 (Heliyon, 2024).

Target: urease (Canavalia ensiformis, UniProt P07374)
Test: In vitro kinetic assay
Type: biochemical, jack bean
In short: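 Jack bean urease was run without and with several concentrations of the test compound, and the data were plotted as Lineweaver–Burk double-reciprocal plots. A secondary replot of Km against inhibitor concentration gave Ki. All data were in triplicate.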

Sequence of urease (P07374 whole entry, looked up): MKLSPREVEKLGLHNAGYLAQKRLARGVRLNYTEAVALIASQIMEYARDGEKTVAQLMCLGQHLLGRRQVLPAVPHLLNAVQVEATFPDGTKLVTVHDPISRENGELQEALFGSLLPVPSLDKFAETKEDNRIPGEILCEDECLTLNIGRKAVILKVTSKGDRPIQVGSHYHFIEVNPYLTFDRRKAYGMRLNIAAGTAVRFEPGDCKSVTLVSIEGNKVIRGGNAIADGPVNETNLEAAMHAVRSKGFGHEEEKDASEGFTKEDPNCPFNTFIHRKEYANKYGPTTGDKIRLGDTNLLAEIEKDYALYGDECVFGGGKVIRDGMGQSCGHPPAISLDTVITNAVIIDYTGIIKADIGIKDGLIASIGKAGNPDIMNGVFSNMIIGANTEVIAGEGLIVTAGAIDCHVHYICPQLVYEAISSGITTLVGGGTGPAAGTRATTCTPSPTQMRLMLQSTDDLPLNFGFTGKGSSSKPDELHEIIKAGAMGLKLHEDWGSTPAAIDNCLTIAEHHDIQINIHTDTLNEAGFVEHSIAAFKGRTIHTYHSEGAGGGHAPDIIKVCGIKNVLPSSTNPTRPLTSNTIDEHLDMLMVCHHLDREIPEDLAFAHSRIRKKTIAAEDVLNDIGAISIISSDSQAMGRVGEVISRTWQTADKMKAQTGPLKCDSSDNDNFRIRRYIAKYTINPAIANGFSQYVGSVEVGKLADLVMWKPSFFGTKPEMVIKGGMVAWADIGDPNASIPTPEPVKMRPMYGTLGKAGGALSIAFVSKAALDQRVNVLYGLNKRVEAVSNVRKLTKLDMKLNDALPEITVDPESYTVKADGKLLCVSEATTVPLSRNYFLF

Ki: 1990 nM | type of urease inhibition (Lineweaver-Burk plot): uncompetitive inhibitor
SMILES: Cc1cc(OCC(=O)N/N=C/c2ccc(OCc3cn(Cc4ccccc4)nn3)cc2)c2c(C)cc(=O)oc2c1 [13a, (E)-N'-(4-((1-Benzyl-1H-1,2,3-triazol-4-yl)methoxy)benzylidene)-2-((4,7-dimethyl-2-oxo-2H-chromen-5-yl)oxy)acetohydrazide]
